Results as given in ChEMBL document CHEMBL3272238, “Synthesis and biological evaluation of fragmented derivatives of tetrahydroisoquinolines. 3. Trimetoquinol studies” (J Med Chem, 1976).
Calls of active or inactive are those of the source.

Experiments:
[1] = species: Cavia porcellus; experiment: Agonist activity at beta-adrenoceptor in guinea pig trachea assessed as […] of carbachol-induced contraction by force-displacement transducer analysis; assay type: tissue-based
Summary of the method: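 Tissue strips held at 1 g tension in Krebs bicarbonate-glucose solution at 37°, equilibrated 1-1.5 h, then drug-induced tension changes recorded isometrically. Cumulative log-concentration curves were built, and the ED₅₀ (concentration giving half-maximal response) was read from each curve.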

[2] = species: Cavia porcellus; experiment: Chronotropic activity in guinea pig atrium assessed as increase in atrial rate by force displacement transducer analysis; assay type: functional, tissue-based; conditions: Cardiac atrium
Summary of the method: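 Isolated right atrium given cumulative test doses, with rate recorded over 3 min per dose at 1- and 3-min readings. Chronotropic responses were expressed relative to the maximum from 10⁻⁵ M isoproterenol added at the end of each run. ED₅₀ (half-maximal) was taken from individual plots.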

[3] = species: Rattus norvegicus; experiment: Induction of lipolysis in Sprague-Dawley rat fat cells assessed as increase in glycerol level at 10^-8 to 10^-4 M; assay type: functional
Summary of the method: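 Fat cells from epididymal tissue of nonfasted male rats (200–250 g) were isolated by collagenase digestion in Krebs bicarbonate with 3% BSA. Drug (1×10⁻⁸–3×10⁻⁴ M) was incubated 1 h at 37° in air, stopped with equal-volume 10% TCA, and glycerol assayed. Release was normalized to 10⁻⁶ M isoproterenol maximum; mean of N=3 ± SEM.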

Measured: Activity

COc1cc(CC(N)c2ccc(O)c(O)c2)cc(OC)c1OC (stereo not given)
active: all assays above

COc1cc(CC(NC(C)C)c2ccc(O)c(O)c2)cc(OC)c1OC (stereo not given)
active: all assays above

CNC(Cc1cc(OC)c(OC)c(OC)c1)c1ccc(O)c(O)c1 (stereo not given)
active: all assays above

CCNC(Cc1cc(OC)c(OC)c(OC)c1)c1ccc(O)c(O)c1 (stereo not given)
active: all assays above

COc1cc(C[C@@H]2NCCc3cc(O)c(O)cc32)cc(OC)c1OC (racemic)
active: all assays above
